Series [1] relates to Streptococcus pneumoniae. Kind of series: Antibacterial activity against macrolide-susceptible Streptococcus pneumoniae 1077 after 29 passages following overnight incubation by agar dilution method. Format: functional. On the technique in general: Agar dilution tests growth on a series of plates holding different concentrations.
The test system of series [2] is Streptococcus pyogenes. Briefly: Antibacterial activity against macrolide-resistant Streptococcus pyogenes 2011 harboring mef(A) gene after 35 passages following overnight incubation by agar dilution method.
The subject of series [3] is Streptococcus pneumoniae. Kind of series: Antibacterial activity against macrolide-susceptible Streptococcus pneumoniae 7127 harboring S20N mutation in L4 ribosomal protein and A105V mutation in L22 ribosomal protein after 29 passages following overnight incubation by agar dilution method. Format: functional.
Series [4] relates to Streptococcus pyogenes. Kind of series: Antibacterial activity against macrolide-susceptible Streptococcus pyogenes 2132 after 28 passages following overnight incubation by agar dilution method.
The test system of series [5] is Streptococcus pneumoniae. Kind of series: Antibacterial activity against macrolide-resistant Streptococcus pneumoniae 2686 harboring mutation in L4 ribosomal protein after 22 passages following overnight incubation by agar dilution method. Format: functional.
The test system of series [6] is Streptococcus pneumoniae. Kind of series: Antibacterial activity against macrolide-resistant Streptococcus pneumoniae 1076 harboring erm(B) and mef(A) gene after 18 passages following overnight incubation by agar dilution method. Format: functional.
The subject of series [7] is Streptococcus pneumoniae. Briefly: Antibacterial activity against macrolide-susceptible Streptococcus pneumoniae 7127 harboring S20N mutation in L4 ribosomal protein and A105V mutation in L22 ribosomal protein after 16 passages following overnight incubation by agar dilution method. Format: functional.
Series [8] relates to Streptococcus pyogenes. Briefly: Antibacterial activity against macrolide-resistant Streptococcus pyogenes 2094 harboring erm(A) gene after 43 passages following overnight incubation by agar dilution method.
For series [9], the system named is Streptococcus pyogenes. Briefly: Antibacterial activity against macrolide-resistant Streptococcus pyogenes 2368 harboring erm(B) gene after 18 passages following overnight incubation by agar dilution method.
A short description of series [10]: Half life in human at 400 to 500 mg. Conditions: in vivo.
In series [11] the test system is Streptococcus pneumoniae. Briefly: Antibacterial activity against macrolide-resistant Streptococcus pneumoniae 3009 harboring mutation in 23S rRNA after 20 passages following overnight incubation by agar dilution method. The format is functional.
In series [12] the test system is Streptococcus pneumoniae. Briefly: Antibacterial activity against macrolide-resistant Streptococcus pneumoniae 1635 harboring erm(A) gene after 32 passages following overnight incubation by agar dilution method. The format is functional.
For series [13], the system named is Streptococcus pyogenes. Briefly: Antibacterial activity against macrolide-resistant Streptococcus pyogenes 2368 harboring erm(B) gene after 6 passages following overnight incubation by agar dilution method.
The subject of series [14] is Streptococcus pneumoniae. Briefly: Antibacterial activity against macrolide-resistant Streptococcus pneumoniae 1635 harboring erm(A) gene after 50 passages following overnight incubation by […]. The format is functional. In a few lines:
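S. pneumoniae parental strains were passaged daily in subinhibitory drug concentrations in cation-adjusted Mueller-Hinton broth with 5% lysed horse blood. Each passage was seeded from the tube 1 to 2 dilutions below the MIC whose turbidity matched the growth control. MICs of resistant clones were measured by CLSI macrodilution. Parent and clone identity was confirmed by PFGE of SmaI-digested DNA.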

Series [15] relates to Streptococcus pneumoniae. Briefly: Antibacterial activity against macrolide-resistant Streptococcus pneumoniae 1076 harboring erm(B) and mef(A) gene after 14 passages following overnight incubation by agar dilution method. Format: functional.
The test system of series [16] is Streptococcus pyogenes. Kind of series: Antibacterial activity against macrolide-resistant Streptococcus pyogenes 2094 harboring erm(A) gene after 22 passages following overnight incubation by agar dilution method.
The test system of series [17] is Streptococcus pneumoniae. Briefly: Antibacterial activity against macrolide-resistant Streptococcus pneumoniae 3009 harboring mutation in 23S rRNA after 25 passages following overnight incubation by agar dilution method. The format is functional.
Series [18] has as its system Streptococcus pneumoniae. Kind of series: Antibacterial activity against macrolide-susceptible Streptococcus pneumoniae 7127 harboring S20N mutation in L4 ribosomal protein and A105V mutation in L22 ribosomal protein after 43 passages following overnight incubation by agar dilution method. The format is functional.

≈ marks a conversion by molar mass, not a printed value.

A word on the MIC: it is the least concentration at which growth counts as inhibited. As to `CC[C@H]1OC(=O)[C@H](C)[C@@H](O[C@H]2C[C@@](C)(OC)[C@@H](O)[C@H](C)O2)[C@H](C)[C@@H](O[C@@H]2O[C@H](C)C[C@H](N(C)C)[C@H]2O)[C@](C)(O)C[C@@H](C)CN(C)[C@H](C)[C@@H](O)[C@]1(C)O` [AZITHROMYCIN], the MIC in the series with Streptococcus pneumoniae [1] is more than 64 µg/mL; with Streptococcus pyogenes [2], 32 µg/mL (≈ 42.7 µM); in the series with Streptococcus pneumoniae [3] it was 0.5 µg/mL (≈ 0.668 µM); against Streptococcus pyogenes [4] it was 1 µg/mL (≈ 1.34 µM).

The term half-life denotes the time in which the quantity being followed falls by half. In the case of `CC[C@H]1OC(=O)[C@@](C)(F)C(=O)[C@H](C)[C@@H](O[C@@H]2O[C@H](C)C[C@H](N(C)C)[C@H]2O)[C@](C)(OC)C[C@@H](C)C(=O)[C@H](C)[C@H]2N(CCCCn3cc(-c4cccc(N)c4)nn3)C(=O)O[C@]12C` [SOLITHROMYCIN], the MIC against Streptococcus pneumoniae [5] came out at 0.5 µg/mL (≈ 0.592 µM); in the series with Streptococcus pneumoniae [6] it was 32 µg/mL (≈ 37.9 µM); in the series with Streptococcus pneumoniae [7], 0.125 µg/mL (≈ 0.148 µM); against Streptococcus pyogenes [8] it was 0.25 µg/mL (≈ 0.296 µM); in the series with Streptococcus pyogenes [9] it was 8 µg/mL (≈ 9.47 µM); in the series with Streptococcus pneumoniae [11], 0.25 µg/mL (≈ 0.296 µM). Further, the lowest concentration to inhibit growth in the series with Streptococcus pneumoniae [12] (MIC) was 0.06 µg/mL (≈ 0.071 µM). The molecule further gave a half-life in series [10] of 5 h.

With `CC[C@H]1OC(=O)[C@H](C)C(=O)[C@H](C)[C@@H](O[C@@H]2O[C@H](C)C[C@H](N(C)C)[C@H]2O)[C@](C)(OC)C[C@@H](C)C(=O)[C@H](C)[C@H]2N(CCCCn3cnc(-c4cccnc4)c3)C(=O)O[C@]12C` [TELITHROMYCIN], the MIC against Streptococcus pyogenes [13] is more than 64 µg/mL; with Streptococcus pneumoniae [14], 0.008 µg/mL (≈ 0.00985 µM); against Streptococcus pneumoniae [15], more than 64 µg/mL; against Streptococcus pyogenes [16], 0.25 µg/mL (≈ 0.308 µM).

In turn, `CC[C@H]1OC(=O)[C@H](C)[C@@H](O[C@H]2C[C@@](C)(OC)[C@@H](O)[C@H](C)O2)[C@H](C)[C@@H](O[C@@H]2O[C@H](C)C[C@H](N(C)C)[C@H]2O)[C@](C)(OC)C[C@@H](C)C(=O)[C@H](C)[C@@H](O)[C@]1(C)O` [CLARITHROMYCIN] yielded an MIC in the series on Streptococcus pneumoniae [17] of more than 64 µg/mL.

In the series with Streptococcus pneumoniae [18], `CCC[C@@H]1C[C@@H](C(=O)N[C@@H]([C@H]2O[C@H](SC)[C@H](O)[C@@H](O)[C@H]2O)[C@H](C)Cl)N(C)C1` [CLINDAMYCIN] came in with an MIC of 0.25 µg/mL (≈ 0.588 µM).
